Data: PMC2943235 (Circulation research, 2010)
Entries after “also recorded” stand apart in the source; their conditions may differ.

Key:
THP-1 cells [1] = assay: Cholesterol efflux from THP-1 cells, with or without LXR agonist; type: cell-based, human
THP-1 cells [2] = type: cell-based, human; details: (efflux from live cells minus fixed cells)/efflux from live cells x100%; 80 μg/ml; 4 h; compared with apoA-I
VCAM-1 = type: cell-based, mouse; details: 0.75 mg/ml; TNF-α-activated SVEC4/VCAM-1 cells
Summary of the method: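 SVEC4/VCAM-1 mouse endothelial cells were washed, then given test peptide, apoA-I or HDL at 0.75 mg/ml final for 18 h. TNF-α was added in serum-free medium (10 ng/ml final) for 5 h, and luciferase activity was measured. Activity was expressed per mg cellular protein, relative to vehicle-treated cells, as means ± SEM.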

Substance | Capacity to support (ABCA1-dependent) cholesterol efflux, in words (THP-1 cells [1]) | Specificity of cholesterol efflux, in words (THP-1 cells [2]) | Inhibition of VCAM-1 expression, in words (VCAM-1)
EKLKAKLEELKAKLEELL- P- EKAKAALEEAKAKAEELA | very low overall capacity to support cholesterol efflux |  | 
EKLKAKLEELKAKLEELL- P- EKLKAKLEELKAKLEELL [ELK-2A2K2E] | exceptional capacity to support cholesterol efflux, even exceeding that of apoA-I; also recorded: very active in ABCA1-dependent cholesterol efflux | exceptional specificity | 
EKLKALLEKLLAKLKELL P- EKLKALLEKLLAKLKELL [ELK-2A] |  |  | most active peptide
EWLKELLEKLLEKLKELL- P- EWLKELLEKLLEKLKELL [ELK-1W] | modest capacity for the ABC-dependent efflux | exceptional specificity | 
